Assays:
[1] = tested on: KM12; test: Cytotoxicity against human KM12 cells after 48 hrs by XTT assay; type: functional; settings: KM12, 48 h
How it was run: (§1)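 Two-day XTT colorimetric assay run on COLO205 and KM12 in parallel. Cells kept in RPMI-1640 with phenol red, 2mM L-glutamine and 10% FBS at 37 °C, 5% CO₂, and discarded after 25 passages. For the assay, cells were harvested into phenol-red-free medium without antibiotics and plated at 5,000 cells/well. After 24 hrs of incubation, samples were added as eight 2-fold serial dilutions. Values are the average of at least two tests.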

[2] = tested on: COLO 205; test: Cytotoxicity against human COLO205 cells after 48 hrs by XTT assay; type: functional; settings: COLO 205, 48 h; how it was run: as §1

Row | SMILES | GI50 [1] [µM] | GI50 [2] [µM]
1 | CC1(C)CCC[C@]2(C)[C@H]3COC(=O)C3=CC[C@@H]12 [CINNAMOLIDE] | > 85 | > 85
2 | CO[C@H]1O[C@H](OC)[C@H]2C1=CC[C@H]1C(C)(C)CC[C@@H](OC(=O)/C=C/c3ccc(O)cc3)[C@]21C | > 45 | > 45
3 | CC1(C)C=Cc2c(cc3c(c2O)C(=O)C[C@H](c2ccc(O)c(O)c2)C3)O1 [ZYGOLONE A] | 14 | 17
4 | C=C(C)C1Cc2c(cc3c(c2O)C(=O)C[C@H](c2ccc(O)c(O)c2)C3)O1 (stereo not given in full) [ISOZYGOLONE A] | 32 | 32
5 | CC1(C)CC[C@@H](OC(=O)/C=C/c2ccc(O)cc2)[C@]2(C)[C@@H]3C(=CC[C@@H]12)CO[C@@H]3O | 14 | 18
6 | CC1(C)CC[C@@H](OC(=O)/C=C/c2ccc(O)cc2)[C@]2(C)[C@@H]3C(=CC[C@@]12O)CO[C@@H]3O | 25 | 29
7 | COc1cc(O)c2c(c1)C[C@@H](c1ccc(O)c(O)c1)CC2=O [CALOTHYRLONE A] | > 67 | > 67
8 | C=C(C)C1Cc2c(cc3c(c2O)C(=O)C[C@H](c2ccc(O)cc2)C3)O1 (stereo not given in full) | 29 | 35
9 | COc1ccc([C@H]2CC(=O)c3c(cc4c(c3O)C=CC(C)(C)O4)C2)cc1O | 17 | 11
10 | CC1(C)CC[C@@H](OC(=O)/C=C/c2ccc(O)cc2)[C@]2(C)[C@@H](C=O)C(C=O)=CC[C@@H]12 | 25 | 29

Source: ChEMBL document CHEMBL2331156, “Growth inhibition of human colon carcinoma cells by sesquiterpenoids and tetralones of Zygogynum calothyrsum” (2013)
